# According to ChEMBL document CHEMBL3124866, “Small molecular antibacterial peptoid mimics: the simpler the better!” (J Med Chem, 2014):
# The source made the active and inactive calls. The rule behind the calls is not given here. Residues, ends and D or L forms follow the SMILES beside them.
# Key:
# Pseudomonas aeruginosa [1] = assay: Antibacterial activity against Pseudomonas aeruginosa ATCC 27853 after 24 hrs by broth microdilution assay; type: functional; details: ATCC 27853, 24 h
# Escherichia coli [2] = assay: Antibacterial activity against Escherichia coli ATCC 25922 after 24 hrs by broth microdilution assay; type: functional; details: ATCC 25922, 24 h
# Staphylococcus aureus [3] = assay: Antibacterial activity against Staphylococcus aureus ATCC 29213 after 24 hrs by broth microdilution assay; type: functional; details: ATCC 29213, 24 h
# Klebsiella pneumoniae = assay: Antibacterial activity against beta-lactam-resistant Klebsiella pneumoniae ATCC 700603 after 24 hrs by broth microdilution assay; type: functional; details: ATCC 700603, 24 h
# How it was run: (§1)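 MIC by broth microdilution. Cultures were grown 6 h to ~10^9 cfu/mL, then diluted to 10^5 cfu/mL. Media: yeast-dextrose broth for MRSA, BHI for VRE, and beef extract/peptone nutrient broth for K. pneumoniae. Compounds were serially diluted in water, 50 µL added to 150 µL cells, and incubated 24 h at 37 °C. OD600 triplicates were sigmoid-fitted; MIC is the point where OD equals the no-bacteria control. Mean ± SEM of ≥2 experiments.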
# Enterococcus faecium [4] = assay: Antibacterial activity against vancomycin-resistant Enterococcus faecium ATCC 51559 after 24 hrs by broth microdilution assay; type: functional; details: ATCC 51559, 24 h; how it was run: as §1
# Staphylococcus aureus [5] = assay: Antibacterial activity against methicillin-resistant Staphylococcus aureus ATCC 33591 after 24 hrs by broth microdilution assay; type: functional; details: ATCC 33591, 24 h; how it was run: as §1
# Enterococcus faecium [6] = assay: Antibacterial activity against Enterococcus faecium ATCC 29212 after 24 hrs by broth microdilution assay; details: ATCC 29212, 24 h
# Staphylococcus aureus [7] = assay: Antibacterial activity against drug-sensitive Staphylococcus aureus MTCC 737 assessed as cytoplasmic membrane depolarization at MIC measured up to 12 mins by DiSC3(5) dye-based fluorimetric analysis; type: functional, organism-based
# How it was run: (§2)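 Mid-log cells were washed and resuspended at 10^8 cfu/mL in 5 mM glucose, 5 mM HEPES and 100 mM KCl (1:1:1). They were loaded with 2 µM DiSC3(5) for 10 min (S. aureus) or 20 min (P. aeruginosa, E. coli), then stabilized 2 min at room temperature. Compound was added and depolarization read as fluorescence increase (ex 622 nm, em 670 nm) over 10 min.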
# [8] = Therapeutic index, ratio of HC50 for human erythrocytes to MIC for drug-sensitive Pseudomonas aeruginosa ATCC 4676; details: read-out: TI
# Staphylococcus aureus [9] = assay: Antibacterial activity against drug-sensitive Staphylococcus aureus MTCC 737 assessed as formation of blebs and holes at 10 X MIC after 2 hrs by field-emission scanning electron microscopic analysis; type: functional, organism-based
# How it was run: (§3)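 Cells grown 6 h (E. coli in LB, S. aureus in yeast-dextrose broth) were resuspended at 10^6 cells/mL in nutrient media pH 7.4. They were treated at 10× MIC at 37 °C for 2 h with 250 rpm shaking, beside an untreated control. Cells were pelleted, dehydrated through a 30–100% ethanol series and dried on silicon wafer. S. aureus was sputter-coated; E. coli was imaged uncoated by FESEM.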
# Escherichia coli [10] = assay: Antibacterial activity against drug-sensitive Escherichia coli MTCC 443 assessed as merging of dead bacteria with each other at 10 X MIC after 2 hrs by field-emission scanning electron microscopic analysis; type: functional, organism-based; how it was run: as §3
# Escherichia coli [11] = assay: Antibacterial activity against drug-sensitive Escherichia coli MTCC 443 assessed as disruption of cell membrane at 10 X MIC after 2 hrs by field-emission scanning electron microscopic analysis; type: functional, organism-based; how it was run: as §3
# Staphylococcus aureus [12] = assay: Antibacterial activity against drug-sensitive Staphylococcus aureus MTCC 737 assessed as change in cell membrane morphology at 10 X MIC after 1.5 hrs by SYTO and propidium iodide staining-based fluorescence microscopic analysis; type: functional, organism-based
# How it was run: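 Suspension at 10^9 cells/mL was treated at 10× MIC for 1.5 h, beside an untreated control. Cells were pelleted, resuspended in PBS and mixed with a probe mix of 3.0 µM SYTO 9 and 15.0 µM PI. After 15 min in the dark, cells were examined by fluorescence microscopy.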
# Escherichia coli [13] = assay: Antibacterial activity against drug-sensitive Escherichia coli MTCC 443 assessed as outer cytoplasmic membrane permeabilization at MIC measured up to 10 mins by N-phenylnaphthylamine dye-based fluorescence assay; type: functional, organism-based
# How it was run: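 Mid-log E. coli (6 h, 10^8 cells/mL) were washed and resuspended in 5 mM glucose/5 mM HEPES pH 7.2 with 10 µM NPN. Compound was added in water. Outer membrane uptake of NPN was followed as fluorescence increase (ex 350 nm, em 420 nm) for 10 min.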
# Staphylococcus aureus [14] = assay: Antibacterial activity against drug-sensitive Staphylococcus aureus MTCC 737 assessed as inner cytoplasmic membrane permeabilization at MIC measured up to 10 mins by propidium iodide staining-based fluorescence assay; type: functional, organism-based
# How it was run: (§4)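 Mid-log S. aureus were harvested, washed and resuspended in 5 mM HEPES/5 mM glucose pH 7.2 containing 15 µM propidium iodide. Compound was added and PI uptake followed as fluorescence increase (ex 535 nm, em 617 nm) for 10 min.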
# Escherichia coli [15] = assay: Antibacterial activity against drug-sensitive Escherichia coli MTCC 443 at MIC measured […] by DiSC3(5) dye-based fluorimetric analysis; type: functional, organism-based; how it was run: as §2
# [16] = Stability of the compound assessed as trypsin (unknown origin)-mediated drug degradation at 1 mg/ml up to 24 hrs by LC-MS analysis; type: ADME; details: human
# How it was run: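 Compound at 1 mg/mL (solution before mixing) was incubated with trypsin in 0.1 M NH4HCO3 at 37 °C. Aliquots were taken from 0 min to 24 h, diluted with water and analyzed by LC-MS for new products and total ion current. A no-trypsin control was sampled at 0 and 24 h.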
# Staphylococcus aureus [17] = assay: Antibacterial activity against drug-sensitive Staphylococcus aureus MTCC 737 preincubated for 3 hrs in 50% human plasma measured after 24 hrs by broth microdilution assay; type: functional; details: MTCC 737, Plasma
# How it was run: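 Plasma was separated by centrifuging fresh human blood. Compound at 1600 µg/mL in 50% plasma was preincubated at 37 °C for 0, 3 or 6 h. Two-fold dilutions were added 1:3 to S. aureus at 10^5 cfu/mL and incubated 37 °C for 24 h. MIC was read by OD as in the broth assay.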
# Staphylococcus aureus [18] = assay: Bactericidal activity against drug-sensitive Staphylococcus aureus MTCC 737 at 2 X MIC after 24 hrs by time-kill assay; type: functional, organism-based
# How it was run: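 S. aureus at ~1.8×10^6 CFU/mL in fresh media was exposed at MIC and 2× MIC. Samples were taken at 0, 1, 2, 3, 6 and 24 h and serially diluted 10-fold in 0.9% saline. They were plated on yeast-dextrose agar at 37 °C overnight, and colonies were counted as log10 CFU/mL.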
# [19] = Retention time of the compound by HPLC analysis; type: physicochemical
# [20] = Hemolytic activity in human erythrocytes after 1 hr by spectrophotometric analysis; type: ADME, cell-based, Erythrocyte
# How it was run: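 Heparinized fresh human erythrocytes at 5 vol% in PBS pH 7.4 were mixed 3:1 with serially diluted compound and held 1 h at 37 °C. Plates were centrifuged and supernatant A540 read. Hemolysis was scaled between an untreated control and a Triton X-100 (100% lysis) control. HC50 is the mean of at least two independent triplicate experiments.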
# Pseudomonas aeruginosa [21] = assay: Antibacterial activity against drug-sensitive Pseudomonas aeruginosa ATCC 4676 after 24 hrs by broth microdilution assay; type: functional; details: ATCC 4676, 24 h
# How it was run: (§5)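 Bacteria grown 6 h to ~10^9 cfu/mL and diluted to 10^5 cfu/mL in nutrient media. Growth media were LB (E. coli), yeast-dextrose broth (S. aureus, P. aeruginosa) and BHI (E. faecium). Compound was serially diluted in water and added 1:3 to bacteria, then incubated 37 °C for 24 h with OD600 read-out. Triplicate ODs were sigmoid-fitted; MIC was taken where OD matched the no-bacteria control. At least two independent experiments.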
# Escherichia coli [22] = assay: Antibacterial activity against drug-sensitive Escherichia coli MTCC 443 after 24 hrs by broth microdilution assay; type: functional; details: MTCC 443, 24 h; how it was run: as §5
# Enterococcus faecium [23] = assay: Antibacterial activity against drug-sensitive Enterococcus faecium ATCC 19634 after 24 hrs by broth microdilution assay; type: functional; details: ATCC 19634, 24 h; how it was run: as §5
# Staphylococcus aureus [24] = assay: Antibacterial activity against drug-sensitive Staphylococcus aureus MTCC 737 after 24 hrs by broth microdilution assay; type: functional; details: MTCC 737, 24 h; how it was run: as §5
# Staphylococcus aureus [25] = assay: Antibacterial activity against drug-sensitive Staphylococcus aureus MTCC 737 assessed as inner cytoplasmic membrane permeabilization at 2 X MIC to 4 X MIC measured up to 10 mins by propidium iodide staining-based fluorescence assay; type: functional, organism-based; how it was run: as §4
# Pseudomonas aeruginosa [26] = assay: Antibacterial activity against drug-sensitive Pseudomonas aeruginosa ATCC 4676 at MIC to 2 X MIC measured […] by DiSC3(5) dye-based fluorimetric analysis; type: functional, organism-based; how it was run: as §2
# Staphylococcus aureus [27] = assay: Antibacterial activity against drug-sensitive Staphylococcus aureus MTCC 737 assessed as cytoplasmic membrane depolarization at MIC to 4 X MIC measured […] by DiSC3(5) dye-based fluorimetric analysis; type: functional, organism-based; how it was run: as §2
# Staphylococcus aureus [28] = assay: Bactericidal activity against methicillin-resistant Staphylococcus aureus ATCC 33591 at 3 X MIC after 6 hrs by time-kill assay; type: functional, organism-based
# How it was run: (§6)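 Time-kill: MRSA (~1.8×10^6 CFU/mL in fresh media) exposed at 37 °C to compound at 1×, 3× or 6× MIC. Aliquots taken at 0, 1, 2, 3, 6 and 24 h, 10-fold serially diluted in 0.9% saline, plated on yeast-dextrose agar, incubated overnight at 37 °C. Colonies counted, expressed as log10 CFU/mL.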
# Staphylococcus aureus [29] = assay: Bactericidal activity against methicillin-resistant Staphylococcus aureus ATCC 33591 at 6 X MIC after 1 hr by time-kill assay; type: functional; how it was run: as §6
# Escherichia coli [30] = assay: Ratio of MSI-78 MIC to compound MIC for Escherichia coli; type: functional
Structure (SMILES),MIC (Klebsiella pneumoniae) [µg/mL],MIC (Enterococcus faecium [4]) [µg/mL],MIC (Staphylococcus aureus [5]) [µg/mL],selectivity ratio [8],Activity (Staphylococcus aureus [9]),Activity (Escherichia coli [10]),Activity (Escherichia coli [11]),Activity (Staphylococcus aureus [12]),Retention_time [19] [min],HC50 at 1 h [20] [µg/mL],MIC (Pseudomonas aeruginosa [21]) [µg/mL],MIC (Escherichia coli [22]) [µg/mL],MIC (Enterococcus faecium [23]) [µg/mL],MIC (Staphylococcus aureus [24]) [µg/mL],also measured
CC[C@H](C)[C@H](NC(=O)CN)C(=O)NCC(=O)N[C@@H](CCCCN)C(=O)N[C@@H](Cc1ccccc1)C(=O)N[C@@H](CC(C)C)C(=O)N[C@@H](CCCCN)C(=O)N[C@@H](CCCCN)C(=O)N[C@@H](C)C(=O)N[C@@H](CCCCN)C(=O)N[C@@H](CCCCN)C(=O)N[C@@H](Cc1ccccc1)C(=O)NCC(=O)N[C@@H](CCCCN)C(=O)N[C@@H](C)C(=O)N[C@@H](Cc1ccccc1)C(=O)N[C@H](C(=O)N[C@@H](CCCCN)C(=O)N[C@H](C(=O)N[C@@H](CC(C)C)C(=O)N[C@@H](CCCCN)C(=O)N[C@@H](CCCCN)C(N)=O)[C@@H](C)CC)C(C)C [PEXIGANAN] (H-GIGKFLKKAKKFGKAFVKILKK-NH2),8,8,16,–,–,–,–,–,–,–,–,–,–,–,MIC (Pseudomonas aeruginosa [1]): 8 µg/mL; MIC (Escherichia coli [2]): 16 µg/mL; MIC (Staphylococcus aureus [3]): 8 µg/mL; MIC (Enterococcus faecium [6]): 64 µg/mL
CCCCCCN(Cc1cccc2ccccc12)C(=O)[C@@H](N)CCCCN.O=C(O)C(F)(F)F.O=C(O)C(F)(F)F,100,54,65,50,Active,Active,Active,Active,11.8,508,11,25,34,20,Activity (Staphylococcus aureus [7]): Active; Activity (Escherichia coli [13]): Active; Activity (Staphylococcus aureus [14]): Active; Activity (Escherichia coli [15]): Active; Stability [16]: Stable; MIC (Staphylococcus aureus [17]): 30 µg/mL; Activity (Staphylococcus aureus [18]): Active
CCCCCCN(Cc1c2ccccc2c(Cl)c2ccccc12)C(=O)[C@@H](N)CCCCN.O=C(O)C(F)(F)F.O=C(O)C(F)(F)F,16,5.2,2.8,50,Active,Active,Active,Active,13.6,82,1.6,3.5,3.3,2.4,Activity (Staphylococcus aureus [25]): Active; Activity (Pseudomonas aeruginosa [26]): Active; Activity (Staphylococcus aureus [27]): Active; Activity (Staphylococcus aureus [28]): Active; log10CFU/ml (Staphylococcus aureus [29]): 6; Ratio (Escherichia coli [30]): 5
